# Substitutions are numbered along the chain they refer to.
# B1: phosphorylated Swi6 (pSwi6) (natural protein)
# chain: MKKGGVRSYRRSSTSKRSVIDDDSEPELPSMTKEAIASHKADSGSSDNEVESDHESKSSSKKLKENAKEEEGGEEEEEDEYVVEKVLKHRMARKGGGYEYLLKWEGYDDPSDNTWSSEADCSGCKQLIEAYWNEHGGRPEPSKRKRTARPKKPEAKEPSPKSRKTDEDKHDKDSNEKIEDVNEKTIKFADKSQEEFNENGPPSGQPNGHIESDNESKSPSQKESNESEDIQIAETPSNVTPKKKPSPEVPKLPDNRELTVKQVENYDSWEDLVSSIDTIERKDDGTLEIYLTWKNGAISHHPSTITNKKCPQKMLQFYESHLTFRENE
# B2: pSwi6^S18/24A: phospho-mutant protein, S18 and S24 mutated to alanines, co-expressed with CKII (protein)
# chain: B1 chain with S18A, S24A
# modifications: left off: 6xHis, N-terminal, cleaved
# Key:
# [1] = test system: H3K9 methylation states; conditions: faster than H3K9me2 to me3; ref Al-Sady et al. 2013; cited from earlier work
# [2] = test system: pSwi6 (CKII-phosphorylated Swi6) (Schizosaccharomyces pombe); experiment: fluorescence polarization; conditions: histone H3 Kc9me3 (methyl-lysine analog)
# [3] = test system: pSwi6 S18/24A (CKII-phosphorylated) (Schizosaccharomyces pombe); experiment: fluorescence polarization
# [4] = test system: unpSwi6 (unphosphorylated Swi6) (Schizosaccharomyces pombe); experiment: fluorescence polarization; conditions: histone H3K9 unmethylated
# [5] = test system: spreading 'orange' reporter (mKO2); experiment: Flow cytometry, MAT ΔREIII HSS 'orange' spreading reporter; format: cell-based, Schizosaccharomyces pombe; conditions: separate experiment with Δckb1, SFigure 1J–L
# How it was run: (§1)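 Strains from −80°C stocks were revived on YES plates. Cells were grown overnight in 200 μL YES at 32°C to saturation. The next morning they were diluted 1:25 in YES into mid-log phase and analysed by flow cytometry for single-cell reporter fluorescence. Compensation and analysis followed a prior protocol.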
# [6] = test system: nucleation 'green' reporter (SF-GFP); experiment: Flow cytometry, MAT ΔREIII HSS 'green' nucleation reporter; format: cell-based, Schizosaccharomyces pombe; conditions: separate experiment with Δckb1, SFigure 1J–L
# How it was run: as §1
# [7] = test system: H3Kc9me3 mononucleosomes; experiment: Fluorescence polarization, H3Kc9me3; format: binding
# [8] = test system: H3K9me3 peptide (fluoresceinated H3 1-20); conditions: H3K9me3 vs H3K9me0 peptide; ref Canzio et al. 2011; cited from earlier work
# [9] = test system: genomic loci; experiment: anti-pS18-pS24 ChIP-seq; format: cell-based, S. pombe; conditions: wildtype; SFigure 8F
# How it was run: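 FLAG ChIP: strains express FLAG-tagged Swi6 variants; IP with M2 anti-FLAG. pS18-pS24 ChIP: untagged strains; IP with anti-pS18-pS24 antibody; lysis buffer also contains 0.1 mM orthovanadate and 60 mM β-glycerophosphate. Both: grown to saturation in YES at 32°C, then 2 h at 18°C. 600×10^6 cells fixed with 1.5 mM EGS (30 min), then 1% formaldehyde (30 min). Drosophila spike-in added; three technical replicates; spike-in-adjusted cpm.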
# [10] = target: the molecule itself; experiment: SEC-MALS + cross-linking
# [11] = test system: H3K9me0 mononucleosomes; experiment: Fluorescence polarization, H3K9me0 mononucleosome; format: binding; conditions: Figure 7C, SFigure 10D
# How it was run: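 Reconstituted H3K9me0 mononucleosomes on fluorescein-labelled 601 DNA were fixed at 25 nM. Purified Swi6, either unphosphorylated or co-expressed with casein kinase II catalytic subunits, was titrated at 0–200 μM. Fluorescence polarization was read at ex 485 / em 528 nm and fitted to a Kd equation.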
# [12] = test system: Clr4 (H3K9me2 mononucleosome substrate); experiment: Single turnover H3K9me2 to H3K9me3 conversion by Clr4; format: biochemical, S. pombe; conditions: 5 μM Clr4, 1 mM SAM, 500 nM H3K9me2 nucleosomes, 25°C
# How it was run: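 Purified Clr4 (5 μM) was preincubated for 5 min at 25°C with 1 mM SAM and varying Swi6 concentrations (unphosphorylated or phosphorylated). Reactions were started by adding commercial H3K9me2 nucleosomes to 500 nM. Timepoints were stopped by boiling in Laemmli buffer, run on 18% SDS-PAGE and blotted for H3K9me3 and H4. Signals were quantified against H3K9me3 nucleosome standard curves and fitted to a single exponential rise.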
# [13] = test system: Swi6 oligomerization; experiment: Glutaraldehyde crosslinking western, oligomerization; format: biochemical; conditions: 0.01% glutaraldehyde, 2 h, room temperature; compared to pSwi6; Figure 7B
# How it was run: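 Purified Swi6 in storage buffer (25 mM HEPES pH 7.5, 100 mM KCl, 10% glycerol, 10 mM βME) was tested at various protein concentrations. It was crosslinked with 0.01% glutaraldehyde for 2 h at room temperature, then quenched with 50 mM Tris pH 7.4. Samples were diluted to 4.2 μM, run on 4–12% Tris-glycine gradient gels and analysed by western blot with fluorescent detection.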
molecule,measurement,setting,value
Clr4: H3K9 methylase of S. pombe,rate of H3K9me0 to me1 and me1 to me2 conversion relative to me2 to me3,[1],10 X
"H3Kc9me3 (MLA) mononucleosome, 601 DNA 147 bp",binding signal (relative Kd (reference)),[2],1
same,binding signal (relative Kd (pSwi6 on H3Kc9me3 = 1)),[3]; histone H3 Kc9me3 (methyl-lysine analog),0.38
"H3K9me0 mononucleosome, 601 DNA 147 bp",binding signal (relative Kd (pSwi6 on H3Kc9me3 = 1)),[3]; histone H3K9 unmethylated,1.67
same,Kd,[4],2330 nM
wildtype swi6: wildtype swi6 open reading frame in MAT ΔREIII HSS strain [reference compound],'orange' (spreading) reporter cells ON,[5],7.04%
same,'green' (nucleation) reporter cells ON,[6],0.36%
"unpSwi6: recombinant Swi6 expressed in E. coli without CKII, His tag removed by TEV",specificity for H3K9me3 mark on nucleosomes,[7]; H3Kc9me3 vs H3K9me0 nucleosomes,19.4 X
same,tighter binding to H3Kc9me3 nucleosome than to H3K9me3 peptide,[7]; Kd nucleosome vs Kd tail peptide,68 X
same,"specificity for H3K9me3 peptide, previously reported",[8],~ 130 X
FLAG-Swi6: 3XFLAG tagged wildtype Swi6 at endogenous locus,pS18-pS24 pool versus overall FLAG-Swi6 accumulation,[9],no significant differences in accumulation between the overall Swi6 pool and the pS18-pS24 pool
B1,stoichiometry N,[10],8
B2,increase in affinity towards H3K9me0 nucleosome versus pSwi6,[11],4.5 X
same,increase in affinity towards H3Kc9me3 nucleosome versus pSwi6,"[7]; Figure 7C, SFigure 10D",2.6 X
same,effect on conversion of H3K9me2 to H3K9me3 by Clr4,[12],decrease in tri-methylation
same,propensity to oligomerize,[13],strongly decreased propensity to oligomerize

# Reference: article PMC11565791 (bioRxiv, 2025)
